Reference: ChEMBL document CHEMBL1141000, “cis-Nitromethylene neonicotinoids as new nicotinic family: synthesis, structural diversity, and insecticidal evaluation of hexahydroimidazo[1,2-alpha]pyridine” (2008)
Converted amounts (≈) assume the structure as drawn.

How the values were obtained:
Format in all cases: functional
[1] = system: Aphis craccivora; experiment: Insecticidal activity against Aphis craccivora assessed as mortality at 500 mg/L
[2] = system: Aphis craccivora; experiment: Insecticidal activity against Aphis craccivora
[3] = system: Nilaparvata lugens; experiment: Insecticidal activity against imidacloprid-sensitive Nilaparvata lugens
How it was run: (§1)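 Nilaparvata lugens (brown planthopper), sensitive and imidacloprid-resistant strains tested separately, using a protocol similar to the pea aphid bioassay. Activity expressed as LC50 (mg/L).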

[4] = system: Nilaparvata lugens; experiment: Insecticidal activity against imidacloprid-resistant Nilaparvata lugens; how it was run: as §1

Compound | Activity [1] | LC50 [2] | LC50 [3] | LC50 [4]
CCOC1CC(C(C)C)C([N+](=O)[O-])=C2N(Cc3ccc(Cl)nc3)CCN21 (stereo unspecified) | 72% |  |  | 
CCC(C)OC1CC(C)C([N+](=O)[O-])=C2N(Cc3ccc(Cl)nc3)CCN21 (stereo unspecified) | 0% |  |  | 
CCCC1CC(OC(C)C)N2CCN(Cc3ccc(Cl)nc3)C2=C1[N+](=O)[O-] (stereo unspecified) | 79% |  |  | 
COC1C(C)CC([N+](=O)[O-])=C2N(Cc3ccc(Cl)nc3)CCN21 (stereo unspecified) | 73% |  |  | 
CC1C([N+](=O)[O-])=C2N(Cc3ccc(Cl)nc3)CCN2C(O)C1C (stereo unspecified) | 50% |  |  | 
O=[N+]([O-])C1=C2N(Cc3ccc(Cl)nc3)CCN2C(O)C2CCCCC12 (stereo unspecified) | 0% |  |  | 
CCCOC1CC(CC)C([N+](=O)[O-])=C2N(Cc3ccc(Cl)nc3)CCN21 (stereo unspecified) | 100% | 86.4 µg/mL (≈ 227 µM) |  | 
CCC1CC(OC(C)C)N2CCN(Cc3ccc(Cl)nc3)C2=C1[N+](=O)[O-] (stereo unspecified) | 100% | 88.9 µg/mL (≈ 233 µM) |  | 
CC1CC(OCc2ccccc2)N2CCN(Cc3ccc(Cl)nc3)C2=C1[N+](=O)[O-] (stereo unspecified) | 94% |  |  | 
CCC1CC(OC)N2CCN(Cc3ccc(Cl)nc3)C2=C1[N+](=O)[O-] (stereo unspecified) | 90% |  | 1.07 µg/mL (≈ 3.03 µM) | 8.87 µg/mL (≈ 25.1 µM)
CC1CC(OC2CCCCC2)N2CCN(Cc3ccc(Cl)nc3)C2=C1[N+](=O)[O-] (stereo unspecified) | 0% |  |  | 
COC1CC(c2ccccc2)C([N+](=O)[O-])=C2N(Cc3ccc(Cl)nc3)CCN21 (stereo unspecified) | 50% |  |  | 
CCOC1CC(c2ccccc2)C([N+](=O)[O-])=C2N(Cc3ccc(Cl)nc3)CCN21 (stereo unspecified) | 89% |  |  | 
CC1(O)CCC([N+](=O)[O-])=C2N(Cc3ccc(Cl)nc3)CCN21 (stereo unspecified) | 90% |  |  | 
CCCC1CC(OC)N2CCN(Cc3ccc(Cl)nc3)C2=C1[N+](=O)[O-] (stereo unspecified) | 89% |  |  | 
CCCOC1CC(CCC)C([N+](=O)[O-])=C2N(Cc3ccc(Cl)nc3)CCN21 (stereo unspecified) | 82% |  |  | 
CCCOC1CC(c2ccccc2)C([N+](=O)[O-])=C2N(Cc3ccc(Cl)nc3)CCN21 (stereo unspecified) | 45% |  |  | 
CC(C)OC1CC(c2ccccc2)C([N+](=O)[O-])=C2N(Cc3ccc(Cl)nc3)CCN21 (stereo unspecified) | 0% |  |  | 
CCC1C([N+](=O)[O-])=C2N(Cc3ccc(Cl)nc3)CCN2C(O)C1C (stereo unspecified) | 0% |  |  | 
CCCC1CC(O)N2CCN(Cc3ccc(Cl)nc3)C2=C1[N+](=O)[O-] (stereo unspecified) | 25% |  |  | 

Compound | Activity [1] | LC50 [2] | LC50 [3] | LC50 [4]
O=[N+]([O-])C1=C2N(Cc3ccc(Cl)nc3)CCN2C(O)CC1c1ccc([N+](=O)[O-])cc1 (stereo unspecified) | 0% |  |  | 
CC(C)OC1CC(C)C([N+](=O)[O-])=C2N(Cc3ccc(Cl)nc3)CCN21 (stereo unspecified) | 100% | 96.2 µg/mL (≈ 262 µM) | 5.57 µg/mL (≈ 15.2 µM) | 6.33 µg/mL (≈ 17.3 µM)
COC1CC(C)C([N+](=O)[O-])=C2N(Cc3ccc(Cl)nc3)CCN21 (stereo unspecified) | 100% | 50 µg/mL (≈ 148 µM) |  | 
CCCCOC1CC(C)C([N+](=O)[O-])=C2N(Cc3ccc(Cl)nc3)CCN21 (stereo unspecified) | 58.4% |  |  | 
CC(C)C1CC(O)N2CCN(Cc3ccc(Cl)nc3)C2=C1[N+](=O)[O-] (stereo unspecified) | 0% |  |  | 
O=[N+]([O-])C1=C2N(Cc3ccc(Cl)nc3)CCN2C(O)CC1c1ccccc1 (stereo unspecified) | 30% |  |  | 
CCCCC1CC(O)N2CCN(Cc3ccc(Cl)nc3)C2=C1[N+](=O)[O-] (stereo unspecified) | 85% |  |  | 
C=CCOC1CC(C)C([N+](=O)[O-])=C2N(Cc3ccc(Cl)nc3)CCN21 (stereo unspecified) | 100% |  |  | 
CC1CC(O)N2CCN(Cc3ccc(Cl)nc3)C2=C1[N+](=O)[O-] (stereo unspecified) | 100% | 31.5 µg/mL (≈ 97 µM) | 20.7 µg/mL (≈ 63.8 µM) | 7.36 µg/mL (≈ 22.7 µM)
CCOC1CC(CC)C([N+](=O)[O-])=C2N(Cc3ccc(Cl)nc3)CCN21 (stereo unspecified) | 100% | 48.9 µg/mL (≈ 133 µM) |  | 
CC1CC(OCCO)N2CCN(Cc3ccc(Cl)nc3)C2=C1[N+](=O)[O-] (stereo unspecified) | 0% |  |  | 
CCCC1CC(OCC)N2CCN(Cc3ccc(Cl)nc3)C2=C1[N+](=O)[O-] (stereo unspecified) | 95% |  |  | 
CC1CC([N+](=O)[O-])=C2N(Cc3ccc(Cl)nc3)CCN2C1O (stereo unspecified) | 70% |  |  | 
CC(C)OC1C(C)CC([N+](=O)[O-])=C2N(Cc3ccc(Cl)nc3)CCN21 (stereo unspecified) | 67% |  |  | 
CCOC1CC(C)C([N+](=O)[O-])=C2N(Cc3ccc(Cl)nc3)CCN21 (stereo unspecified) | 100% | 65.4 µg/mL (≈ 185 µM) |  | 
CC1CC(OCCCl)N2CCN(Cc3ccc(Cl)nc3)C2=C1[N+](=O)[O-] (stereo unspecified) | 100% | 74.7 µg/mL (≈ 193 µM) |  | 
CC(C)COC1CC(C)C([N+](=O)[O-])=C2N(Cc3ccc(Cl)nc3)CCN21 (stereo unspecified) | 0% |  |  | 
CCC1CC(O)N2CCN(Cc3ccc(Cl)nc3)C2=C1[N+](=O)[O-] (stereo unspecified) | 100% | 61 µg/mL (≈ 180 µM) |  | 
O=[N+]([O-])/N=C1\NCCN1Cc1ccc(Cl)nc1 [IMIDACLOPRID] | 100% | 7.9 µg/mL (≈ 30.9 µM) | 0.14 µg/mL (≈ 0.548 µM) | 19.7 µg/mL (≈ 77.2 µM)
CCCOC1CC(C)C([N+](=O)[O-])=C2N(Cc3ccc(Cl)nc3)CCN21 (stereo unspecified) [PAICHONGDING] | 100% | 33.7 µg/mL (≈ 91.8 µM) | 7.35 µg/mL (≈ 20 µM) | 7.2 µg/mL (≈ 19.6 µM)
